Experimental data published in publication PMC11904481 (ESMO Open, 2025).

System: patients with locally advanced unresectable or metastatic, relapsed and/or refractory nonhematological malignancies
Assay: Phase I safety: adverse events
Type: in vivo, human
Summary of the method: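 Adverse events were graded by NCI CTCAE v4.03 across three i.v. schedules of the test compound (0.45-11.3 mg/kg; weekly per 28-day cycle, or days 1, 4, 8 ±11, 15 per 21-day cycle). Special-interest events covered retinal dysfunction symptoms and documented retinal disorders. Clustered signs were grouped as 'infusion reaction'. QTc was calculated with the Fridericia correction.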

[1] = schedules 1/2 cohort 1, 0.45 mg/kg
[2] = schedules 1/2 cohort 2, 0.9 mg/kg
[3] = schedules 1/2 cohort 3, 1.8 mg/kg
[4] = schedules 1/2 cohort 4, 3.6 mg/kg
[5] = schedules 1/2 cohort 5, 5.4 mg/kg
[6] = schedules 1/2 cohort 6, 4.8 mg/kg
[7] = schedules 1/2 cohort 7, 5.4 mg/kg
[8] = schedules 1/2 cohort 8, 7.2 mg/kg
[9] = schedules 1/2 cohort 9, 9.6 mg/kg

O=C1Nc2cc3[nH]nc(-c4ccncc4)c3cc2CN1Cc1ccccc1 [KO-947]
Total number of AESI [1]: 0 n
Total number of treatment-related TEAEs [1]: 2 n
Treatment-related TEAE: Blurred vision [1]: 0 n (%)
Treatment-related TEAE: Dermatitis acneiform [1]: 0 n (%)
Treatment-related TEAE: Fatigue [1]: 1 (100) n (%)
Treatment-related TEAE: Headache [1]: 0 n (%)
Treatment-related TEAE: Nausea [1]: 0 n (%)
Treatment-related TEAE: QTc prolongation [1]: 0 n (%)
Treatment-related TEAE: Subretinal fluid [1]: 0 n (%)
Treatment-related TEAE: Vomiting [1]: 0 n (%)
AESI: Blurred vision [2]: 0 n (%)
AESI: Eye disorders [2]: 0 n (%)
AESI: Macular edema [2]: 0 n (%)
AESI: Retinal edema [2]: 0 n (%)
AESI: Subretinal fluid [2]: 0 n (%)
AESI: Vitreous floaters [2]: 0 n (%)
Patients with ≥1 AESI [2]: 0 n (%)
Patients with ≥1 treatment-related TEAE [2]: 0 n (%)
Total number of AESI [2]: 0 n
Total number of treatment-related TEAEs [2]: 0 n
Treatment-related TEAE: Blurred vision [2]: 0 n (%)
Treatment-related TEAE: Dermatitis acneiform [2]: 0 n (%)
Treatment-related TEAE: Fatigue [2]: 0 n (%)
Treatment-related TEAE: Headache [2]: 0 n (%)
Treatment-related TEAE: Nausea [2]: 0 n (%)
Treatment-related TEAE: QTc prolongation [2]: 0 n (%)
Treatment-related TEAE: Subretinal fluid [2]: 0 n (%)
Treatment-related TEAE: Vomiting [2]: 0 n (%)
AESI: Blurred vision [3]: 0 n (%)
AESI: Eye disorders [3]: 0 n (%)
AESI: Macular edema [3]: 0 n (%)
AESI: Retinal edema [3]: 0 n (%)
AESI: Subretinal fluid [3]: 0 n (%)
AESI: Vitreous floaters [3]: 0 n (%)
Patients with ≥1 AESI [3]: 0 n (%)
Patients with ≥1 treatment-related TEAE [3]: 1 (100) n (%)
Total number of AESI [3]: 0 n
Total number of treatment-related TEAEs [3]: 1 n
Treatment-related TEAE: Blurred vision [3]: 0 n (%)
Treatment-related TEAE: Dermatitis acneiform [3]: 0 n (%)
Treatment-related TEAE: Fatigue [3]: 0 n (%)
Treatment-related TEAE: Headache [3]: 0 n (%)
Treatment-related TEAE: Nausea [3]: 0 n (%)
Treatment-related TEAE: QTc prolongation [3]: 0 n (%)
Treatment-related TEAE: Subretinal fluid [3]: 0 n (%)
Treatment-related TEAE: Vomiting [3]: 0 n (%)
AESI: Blurred vision [4]: 0 n (%)
AESI: Eye disorders [4]: 0 n (%)
AESI: Macular edema [4]: 0 n (%)
AESI: Retinal edema [4]: 0 n (%)
AESI: Subretinal fluid [4]: 0 n (%)
AESI: Vitreous floaters [4]: 0 n (%)
Patients with ≥1 AESI [4]: 0 n (%)
Patients with ≥1 treatment-related TEAE [4]: 2 (67) n (%)
Total number of AESI [4]: 0 n
Total number of treatment-related TEAEs [4]: 7 n
Treatment-related TEAE: Blurred vision [4]: 0 n (%)
Treatment-related TEAE: Dermatitis acneiform [4]: 0 n (%)
Treatment-related TEAE: Fatigue [4]: 0 n (%)
Treatment-related TEAE: Headache [4]: 1 (33) n (%)
Treatment-related TEAE: Nausea [4]: 1 (33) n (%)
Treatment-related TEAE: QTc prolongation [4]: 0 n (%)
Treatment-related TEAE: Subretinal fluid [4]: 0 n (%)
Treatment-related TEAE: Vomiting [4]: 1 (33) n (%)
AESI: Blurred vision [5]: 0 n (%)
AESI: Eye disorders [5]: 0 n (%)
AESI: Macular edema [5]: 0 n (%)
AESI: Retinal edema [5]: 0 n (%)
AESI: Subretinal fluid [5]: 0 n (%)
AESI: Vitreous floaters [5]: 0 n (%)
Patients with ≥1 AESI [5]: 0 n (%)
Patients with ≥1 treatment-related TEAE [5]: 7 (100) n (%)
Total number of AESI [5]: 0 n
Total number of treatment-related TEAEs [5]: 60 n
Treatment-related TEAE: Blurred vision [5]: 4 (57) n (%)
Treatment-related TEAE: Dermatitis acneiform [5]: 0 n (%)
Treatment-related TEAE: Fatigue [5]: 1 (14) n (%)
Treatment-related TEAE: Headache [5]: 1 (14) n (%)
Treatment-related TEAE: Nausea [5]: 1 (14) n (%)
Treatment-related TEAE: QTc prolongation [5]: 1 (14) n (%)
Treatment-related TEAE: Subretinal fluid [5]: 3 (43) n (%)
Treatment-related TEAE: Vomiting [5]: 0 n (%)
AESI: Blurred vision [6]: 0 n (%)
AESI: Eye disorders [6]: 1 (25) n (%)
AESI: Macular edema [6]: 0 n (%)
AESI: Retinal edema [6]: 0 n (%)
AESI: Subretinal fluid [6]: 1 (25) n (%)
AESI: Vitreous floaters [6]: 0 n (%)
Patients with ≥1 AESI [6]: 1 (25) n (%)
Patients with ≥1 treatment-related TEAE [6]: 3 (75) n (%)
Total number of AESI [6]: 3 n
Total number of treatment-related TEAEs [6]: 25 n
Treatment-related TEAE: Blurred vision [6]: 1 (25) n (%)
Treatment-related TEAE: Dermatitis acneiform [6]: 1 (25) n (%)
Treatment-related TEAE: Fatigue [6]: 0 n (%)
Treatment-related TEAE: Headache [6]: 1 (25) n (%)
Treatment-related TEAE: Nausea [6]: 1 (25) n (%)
Treatment-related TEAE: QTc prolongation [6]: 0 n (%)
Treatment-related TEAE: Subretinal fluid [6]: 1 (25) n (%)
Treatment-related TEAE: Vomiting [6]: 0 n (%)
AESI: Blurred vision [7]: 2 (67) n (%)
AESI: Eye disorders [7]: 3 (10) n (%)
AESI: Macular edema [7]: 0 n (%)
AESI: Retinal edema [7]: 0 n (%)
AESI: Subretinal fluid [7]: 2 (67) n (%)
AESI: Vitreous floaters [7]: 1 (33) n (%)
Patients with ≥1 AESI [7]: 3 (10) n (%)
Patients with ≥1 treatment-related TEAE [7]: 3 (100) n (%)
Total number of AESI [7]: 5 n
Total number of treatment-related TEAEs [7]: 18 n
Treatment-related TEAE: Blurred vision [7]: 2 (67) n (%)
Treatment-related TEAE: Dermatitis acneiform [7]: 1 (33) n (%)
Treatment-related TEAE: Fatigue [7]: 1 (33) n (%)
Treatment-related TEAE: Headache [7]: 1 (33) n (%)
Treatment-related TEAE: Nausea [7]: 2 (67) n (%)
Treatment-related TEAE: QTc prolongation [7]: 0 n (%)
Treatment-related TEAE: Subretinal fluid [7]: 2 (67) n (%)
Treatment-related TEAE: Vomiting [7]: 1 (33) n (%)
AESI: Blurred vision [8]: 2 (40) n (%)
AESI: Eye disorders [8]: 5 (10) n (%)
AESI: Macular edema [8]: 0 n (%)
AESI: Retinal edema [8]: 1 (20) n (%)
AESI: Subretinal fluid [8]: 2 (40) n (%)
AESI: Vitreous floaters [8]: 0 n (%)
Patients with ≥1 treatment-related TEAE [8]: 5 (100) n (%)
Total number of AESI [8]: 5 n
Total number of treatment-related TEAEs [8]: 14 n
Treatment-related TEAE: Blurred vision [8]: 2 (40) n (%)
Treatment-related TEAE: Dermatitis acneiform [8]: 2 (40) n (%)
Treatment-related TEAE: Fatigue [8]: 0 n (%)
Treatment-related TEAE: Headache [8]: 0 n (%)
Treatment-related TEAE: Nausea [8]: 0 n (%)
Treatment-related TEAE: QTc prolongation [8]: 0 n (%)
Treatment-related TEAE: Subretinal fluid [8]: 2 (40) n (%)
Treatment-related TEAE: Vomiting [8]: 1 (20) n (%)
AESI: Blurred vision [9]: 8 (89) n (%)
AESI: Eye disorders [9]: 8 (89) n (%)
AESI: Macular edema [9]: 1 (11) n (%)
AESI: Retinal edema [9]: 1 (11) n (%)
AESI: Subretinal fluid [9]: 3 (33) n (%)
AESI: Vitreous floaters [9]: 1 (11) n (%)
Patients with ≥1 AESI [9]: 8 (89) n (%)
Patients with ≥1 treatment-related TEAE [9]: 8 (89) n (%)
Total number of AESI [9]: 16 n
Total number of treatment-related TEAEs [9]: 39 n
Treatment-related TEAE: Blurred vision [9]: 8 (89) n (%)
Treatment-related TEAE: Dermatitis acneiform [9]: 1 (11) n (%)
Treatment-related TEAE: Fatigue [9]: 1 (11) n (%)
Treatment-related TEAE: Headache [9]: 0 n (%)
Treatment-related TEAE: Nausea [9]: 1 (11) n (%)
Treatment-related TEAE: QTc prolongation [9]: 4 (44) n (%)
Treatment-related TEAE: Subretinal fluid [9]: 3 (33) n (%)
Treatment-related TEAE: Vomiting [9]: 2 (22) n (%)
AESI: Blurred vision (schedules 1/2 total N = 34): 12 (35) n (%)
AESI: Eye disorders (schedules 1/2 total N = 34): 17 (50) n (%)
AESI: Macular edema (schedules 1/2 total N = 34): 1 (3) n (%)
AESI: Retinal edema (schedules 1/2 total N = 34): 2 (6) n (%)
AESI: Subretinal fluid (schedules 1/2 total N = 34): 8 (24) n (%)
AESI: Vitreous floaters (schedules 1/2 total N = 34): 2 (6) n (%)
Patients with ≥1 AESI (schedules 1/2 total N = 34): 17 (50) n (%)
Patients with ≥1 treatment-related TEAE (schedules 1/2 total N = 34): 30 (88) n (%)
Total number of AESI (schedules 1/2 total N = 34): 29 n
Total number of treatment-related TEAEs (schedules 1/2 total N = 34): 166 n
Treatment-related TEAE: Blurred vision (schedules 1/2 total N = 34): 17 (50) n (%)
Treatment-related TEAE: Dermatitis acneiform (schedules 1/2 total N = 34): 5 (15) n (%)
Treatment-related TEAE: Fatigue (schedules 1/2 total N = 34): 4 (12) n (%)
Treatment-related TEAE: Headache (schedules 1/2 total N = 34): 4 (12) n (%)
Treatment-related TEAE: Nausea (schedules 1/2 total N = 34): 6 (18) n (%)
Treatment-related TEAE: QTc prolongation (schedules 1/2 total N = 34): 5 (15) n (%)
Treatment-related TEAE: Subretinal fluid (schedules 1/2 total N = 34): 11 (32) n (%)
Treatment-related TEAE: Vomiting (schedules 1/2 total N = 34): 5 (15) n (%)
grade ≥3 TEAE: QTc prolongation on ECG (schedules 1 and 2): 9%
grade ≥3 TEAE: hypokalemia (schedules 1 and 2): 6%
grade ≥3 TEAE: increased blood alkaline phosphatase (schedules 1 and 2): 6%
grade ≥3 TEAE: increased gamma-glutamyl transferase (schedules 1 and 2): 15%
grade ≥3 TEAE: lymphopenia (schedules 1 and 2): 6%
grade ≥3 TEAE: rash (schedules 1 and 2): 6%
patients discontinued owing to AEs (schedules 1 and 2): 3%
patients with at least one AESI (schedules 1 and 2): 50%
patients with grade ≥3 TEAEs (schedules 1 and 2): 50%
treatment-related QTc prolongation (schedules 1 and 2): 15%
treatment-related blurred vision (schedules 1 and 2): 50%
treatment-related dermatitis acneiform (schedules 1 and 2): 15%
treatment-related fatigue (schedules 1 and 2): 12%
treatment-related headache (schedules 1 and 2): 12%
treatment-related nausea (schedules 1 and 2): 18%
treatment-related subretinal fluid (schedules 1 and 2): 32%
treatment-related vomiting (schedules 1 and 2): 15%
